Reference: paper PMC3817526 (Nmr in Biomedicine, 2013)
Where a name gives a salt, the structure may show the parent alone. Read-outs that look alike come from different tables or passages of the source. One block for each molecule: values may come before it.

Tests used:
rat Bsep (rBsep) = biological target: T1, rat Bsep (rBsep) (Rattus norvegicus, UniProt O70127); test: Inhibition of [3H]-taurocholate uptake into rBsep membrane vesicles; assay type: biochemical; conditions: read-out: IC50, [3H]-taurocholate uptake into vesicles expressing rBsep; geometric mean, 95% CL 109.8–153.2, n = 5
T1 sequence (O70127 1-1321): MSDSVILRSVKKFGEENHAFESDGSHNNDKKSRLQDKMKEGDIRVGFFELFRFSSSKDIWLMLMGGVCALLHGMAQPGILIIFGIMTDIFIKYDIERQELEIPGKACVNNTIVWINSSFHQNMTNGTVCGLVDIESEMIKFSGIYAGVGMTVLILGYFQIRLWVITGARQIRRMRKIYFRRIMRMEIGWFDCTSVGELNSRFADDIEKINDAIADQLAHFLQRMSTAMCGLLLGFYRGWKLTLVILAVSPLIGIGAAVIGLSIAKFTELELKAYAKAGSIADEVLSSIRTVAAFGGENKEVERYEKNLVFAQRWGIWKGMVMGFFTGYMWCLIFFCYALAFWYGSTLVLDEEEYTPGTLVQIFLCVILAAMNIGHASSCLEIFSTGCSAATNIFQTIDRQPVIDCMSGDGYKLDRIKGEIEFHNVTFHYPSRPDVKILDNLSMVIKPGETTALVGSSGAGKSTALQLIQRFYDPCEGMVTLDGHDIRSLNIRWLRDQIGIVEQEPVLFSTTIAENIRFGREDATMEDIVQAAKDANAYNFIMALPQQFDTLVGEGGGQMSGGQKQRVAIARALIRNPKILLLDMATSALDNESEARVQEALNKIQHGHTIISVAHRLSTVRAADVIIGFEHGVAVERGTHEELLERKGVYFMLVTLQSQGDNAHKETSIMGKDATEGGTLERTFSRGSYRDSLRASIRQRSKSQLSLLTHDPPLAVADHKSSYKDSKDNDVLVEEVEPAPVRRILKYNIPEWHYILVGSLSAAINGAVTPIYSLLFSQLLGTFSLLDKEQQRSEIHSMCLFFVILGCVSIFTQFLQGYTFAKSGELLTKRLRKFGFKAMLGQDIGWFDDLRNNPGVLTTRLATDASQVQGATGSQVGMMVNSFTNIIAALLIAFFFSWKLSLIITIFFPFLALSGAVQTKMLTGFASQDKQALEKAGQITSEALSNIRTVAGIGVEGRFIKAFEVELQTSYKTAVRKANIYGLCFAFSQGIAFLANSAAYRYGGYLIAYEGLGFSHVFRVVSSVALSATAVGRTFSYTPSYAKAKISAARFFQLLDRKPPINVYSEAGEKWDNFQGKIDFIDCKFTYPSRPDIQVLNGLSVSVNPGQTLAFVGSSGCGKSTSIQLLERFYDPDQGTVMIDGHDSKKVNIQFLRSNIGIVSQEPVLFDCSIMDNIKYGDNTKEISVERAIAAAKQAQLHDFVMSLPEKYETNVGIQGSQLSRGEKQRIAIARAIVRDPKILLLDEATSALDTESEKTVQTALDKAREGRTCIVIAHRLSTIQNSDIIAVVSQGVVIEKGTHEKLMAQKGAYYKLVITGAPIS

rat Mrp2 (rMrp2) = rat Mrp2 (rMrp2) (Rattus norvegicus, UniProt Q63120); test: Inhibition of CDF uptake into rMrp2 membrane vesicles; assay type: biochemical; conditions: read-out: IC50, CDF uptake into vesicles expressing Mrp2; geometric mean, 95% CL 58.2–80.7, n = 4
[1] = tested on: hepatic uptake and biliary excretion of gadoxetate; assay type: in vivo, rat; conditions: for Vmax, gadoxetate efflux into bile / k1, rate of gadoxetate uptake into the hepatocyte: mean ± SEM
In short: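 Rats (298 ± 26 g), six per group, got vehicle (water, 0.5% w/v HPMC/0.1% w/v polysorbate 80) or suspended compound by oral gavage (20–2000 mg/kg). Anaesthetised 30 min post-dose; DCE-MRI began 60 min post-dose, gadoxetate given by tail-vein pump at t = 5 min, acquisition run to 60 min (1 min/volume). Hepatocyte signal derived from liver and spleen signals using extracellular fraction; k1, Vmax, KM fitted by least-squares per dose group.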

[2] = Plasma chemistry analysis after CKA; assay type: in vivo, rat
liver = test: Liver pathology analysis; assay type: in vivo; conditions: CKA 20, 200 or 500 mg/kg oral, rat
[3] = tested on: gadoxetate-induced MRI liver enhancement; conditions: rats, cited from earlier work; for maximum hepatic MRI signal enhancement by gadoxetate: administration of OATP inhibitors
[4] = tested on: relative liver MRI signal enhancement; conditions: healthy volunteers; cited from earlier work
[5] = Gadopentetate DCE-MRI estimation of volume fraction of extracellular space; assay type: in vivo, rat; conditions: gadopentetate 100 µmol/kg i.v., five rats, haematocrit 0.45, mean ± SEM
In short: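 Healthy rats (282 ± 9 g). IntraGate FLASH DCE-MRI: ten 2 mm slices, TR 60.3 ms, TE 1.4 ms, flip 30°, 1 min/volume. Contrast given by tail-vein pump (5 ml/min) 5 min after acquisition start; acquisition continuous for 45 min. ve taken as the tissue/plasma AUC ratio, with plasma concentration equal to whole-blood concentration/(1 − Hct). Isoflurane overdose afterwards.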

[6] = 4.7 T, plasma value assumed for liver and spleen; cited from earlier work
[7] = rats; cited from earlier work
[8] = humans; cited from earlier work
[9] = CKA 20 mg/kg oral, rat, gadoxetate 25 µmol/kg i.v.
[10] = CKA 200 mg/kg oral, rat, gadoxetate 25 µmol/kg i.v.
[11] = CKA 500 mg/kg oral, rat, gadoxetate 25 µmol/kg i.v.
[12] = CKA 2000 mg/kg oral, rat, gadoxetate 25 µmol/kg i.v.
[13] = gadoxetate 25 µmol/kg i.v. in rats given vehicle only (no CKA)

Chain of rat Mrp2 (rMrp2) (Q63120 whole entry): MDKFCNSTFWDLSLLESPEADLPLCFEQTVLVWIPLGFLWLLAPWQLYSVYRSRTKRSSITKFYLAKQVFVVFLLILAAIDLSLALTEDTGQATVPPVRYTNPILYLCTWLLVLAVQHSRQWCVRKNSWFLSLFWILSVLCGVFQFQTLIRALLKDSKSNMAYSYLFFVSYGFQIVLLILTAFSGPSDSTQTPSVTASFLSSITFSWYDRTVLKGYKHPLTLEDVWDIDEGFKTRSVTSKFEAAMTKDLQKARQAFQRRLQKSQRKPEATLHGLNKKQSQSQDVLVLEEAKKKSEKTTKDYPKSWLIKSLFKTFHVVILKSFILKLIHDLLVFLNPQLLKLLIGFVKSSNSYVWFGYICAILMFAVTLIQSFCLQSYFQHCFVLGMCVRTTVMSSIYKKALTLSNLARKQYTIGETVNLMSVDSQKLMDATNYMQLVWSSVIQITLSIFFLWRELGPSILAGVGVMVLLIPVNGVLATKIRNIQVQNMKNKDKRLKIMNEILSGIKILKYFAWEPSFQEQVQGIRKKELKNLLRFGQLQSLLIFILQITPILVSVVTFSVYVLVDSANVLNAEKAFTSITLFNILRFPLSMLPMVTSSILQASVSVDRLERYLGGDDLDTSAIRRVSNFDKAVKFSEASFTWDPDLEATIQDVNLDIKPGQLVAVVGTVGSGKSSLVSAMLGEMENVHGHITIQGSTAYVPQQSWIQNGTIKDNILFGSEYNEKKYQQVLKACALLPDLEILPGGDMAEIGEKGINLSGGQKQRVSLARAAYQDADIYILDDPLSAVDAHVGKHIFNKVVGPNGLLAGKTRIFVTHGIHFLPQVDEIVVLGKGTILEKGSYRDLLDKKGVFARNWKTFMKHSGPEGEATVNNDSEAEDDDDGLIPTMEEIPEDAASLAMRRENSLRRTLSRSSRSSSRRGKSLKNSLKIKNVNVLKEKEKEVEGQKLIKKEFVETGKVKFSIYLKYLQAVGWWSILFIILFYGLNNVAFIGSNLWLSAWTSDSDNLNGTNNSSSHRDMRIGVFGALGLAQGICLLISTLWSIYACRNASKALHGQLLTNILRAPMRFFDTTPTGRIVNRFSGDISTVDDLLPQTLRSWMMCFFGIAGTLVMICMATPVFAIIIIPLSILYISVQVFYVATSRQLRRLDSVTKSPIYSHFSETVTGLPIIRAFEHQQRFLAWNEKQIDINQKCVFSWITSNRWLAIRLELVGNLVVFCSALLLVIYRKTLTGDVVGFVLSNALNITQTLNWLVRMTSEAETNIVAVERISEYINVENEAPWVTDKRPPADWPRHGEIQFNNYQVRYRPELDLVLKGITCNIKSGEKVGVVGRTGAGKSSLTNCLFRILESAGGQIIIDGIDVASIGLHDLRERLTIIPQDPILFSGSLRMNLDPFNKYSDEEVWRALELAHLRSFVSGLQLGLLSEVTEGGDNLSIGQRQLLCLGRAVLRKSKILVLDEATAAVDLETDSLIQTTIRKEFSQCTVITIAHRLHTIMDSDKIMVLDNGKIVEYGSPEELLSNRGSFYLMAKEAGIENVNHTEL

- IC50 (rat Mrp2 (rMrp2)): 68.5 µM
- effect on the kinetic parameters k1, Vmax and KM of gadoxetate ([1]; CKA 20 mg/kg oral, compared with vehicle): no significant effect
- Vmax, gadoxetate efflux into bile [1, 9]: 2.9 ± 0.4 µmol/s
- k1, rate of gadoxetate uptake into the hepatocyte [1, 9]: 26.1 ± 3.3 µmol/s
- Vmax, gadoxetate efflux into bile [1, 10]: 0.6 ± 0.2 µmol/s
- k1, rate of gadoxetate uptake into the hepatocyte [1, 10]: 6.6 ± 1.9 µmol/s
- gadoxetate enhancement of the bowel (images) ([1]; CKA 500 mg/kg oral): no enhancement
- Vmax, gadoxetate efflux into bile [1, 11]: 0.1 ± 0.1 µmol/s
- k1, rate of gadoxetate uptake into the hepatocyte [1, 11]: 1.7 ± 0.4 µmol/s
- Vmax, gadoxetate efflux into bile [1, 12]: 0.1 ± 0.1 µmol/s
- k1, rate of gadoxetate uptake into the hepatocyte [1, 12]: 1.2 ± 0.2 µmol/s
- rate of gadoxetate uptake into the liver and clearance from the liver into the GI tract (images) ([1]; CKA 200 and 500 mg/kg oral, compared with vehicle): marked and dose-dependent reduction
- plasma bile acids ([2]; CKA 20-2000 mg/kg oral, rat): marked dose-dependent increases
- plasma total bilirubin ([2]; CKA 20-2000 mg/kg oral, rat): marked dose-dependent increases
SMILES: O=C(O)c1cc2cc(O)ccc2n1Cc1ccc(Cl)c(C(F)(F)F)c1 [CKA, 1-(4-chloro-3-trifluoromethyl-benzyl)-5-hydroxy-1-H-indole-2-carboxylic acid]
- IC50 (rat Bsep (rBsep)): 130 µM
- plasma ALT levels ([2]; CKA 20-2000 mg/kg oral, rat, most evident at 500 and 2000 mg/kg): dose-related increase
- plasma ALT value ([2]; single animal with necrosis, CKA 2000 mg/kg): 344 IU/l
- liver histology (H&E liver sections) (liver): no histological features indicative of drug-induced hepatotoxicity

SMILES: C=CC1=C(C)/C(=C/c2[nH]c(Cc3[nH]c(/C=C4\NC(=O)C(C)=C4C=C)c(C)c3CCC(=O)O)c(CCC(=O)O)c2C)NC1=O [bilirubin]
- maximum hepatic MRI signal enhancement by gadoxetate [3]: reduction

SMILES: O=C1OC(c2ccc(O)c(S(=O)(=O)O)c2)(c2ccc(O)c(S(=O)(=O)O)c2)c2c(Br)c(Br)c(Br)c(Br)c21 [bromosulfophthalein]
- maximum hepatic MRI signal enhancement by gadoxetate [3]: reduction

SMILES: N.N.[Cl][Pt][Cl] [cisplatin]
- maximum hepatic MRI signal enhancement by gadoxetate [3]: reduction

SMILES: COc1cccc2c1C(=O)c1c(O)c3c(c(O)c1C2=O)C[C@@](O)(C(=O)CO)C[C@@H]3O[C@H]1C[C@H](N)[C@H](O)[C@H](C)O1 [doxorubicin hydrochloride]
- maximum hepatic MRI signal enhancement by gadoxetate [3]: reduction

SMILES: CC[C@H]1OC(=O)[C@H](C)[C@@H](O[C@H]2C[C@@](C)(OC)[C@@H](O)[C@H](C)O2)[C@H](C)[C@@H](O[C@@H]2O[C@H](C)C[C@H](N(C)C)[C@H]2O)[C@](C)(O)C[C@@H](C)C(=O)[C@H](C)[C@@H](O)[C@]1(C)O [erythromycin]
- relative liver MRI signal enhancement versus control subjects [4]: did not show a statistically significant difference

SMILES: C[C@]12CC[C@@H]3c4ccc(O)cc4CC[C@H]3[C@@H]1CC[C@@H]2O[C@@H]1O[C@H](C(=O)O)[C@@H](O)[C@H](O)[C@H]1O [estradiol 17-β-D-glucuronide]
- gadoxetate-induced MRI liver enhancement ([3]; single administration): transiently prolonged

- liver fractional extracellular space (AUC ratio tissue/plasma) [5]: 0.23 ± 0.02
- spleen fractional extracellular space (AUC ratio tissue/plasma) [5]: 0.43 ± 0.02
SMILES: O=C([O-])CN(CCN(CC(=O)[O-])CC(=O)O)CCN(CC(=O)[O-])CC(=O)O.[Gd+3] [gadopentetate]
- relaxivity r1 [6]: 3.8 s⁻¹ mM⁻¹

- Vmax, gadoxetate efflux into bile [1, 13]: 2.9 ± 0.3 µmol/s
- k1, rate of gadoxetate uptake into the hepatocyte [1, 13]: 29.4 ± 3.0 µmol/s
SMILES: CCOc1ccc(C[C@@H](CN(CCN(CC(=O)[O-])CC(=O)[O-])CC(=O)[O-])N(CC(=O)[O-])CC(=O)[O-])cc1.[Gd+3].[H+].[H+] [gadoxetate]
- gadoxetate clearance, biliary [7]: 70%
- gadoxetate clearance, renal [7]: 30%
- excreted via each route (biliary, renal) [8]: 50%
- relaxivity r1 [6]: 5.9 s⁻¹ mM⁻¹

SMILES: C[C@]12C=CC(=O)C=C1CC[C@@H]1[C@@H]2[C@@H](O)C[C@@]2(C)[C@H]1CC[C@]2(O)C(=O)CO [prednisolone]
- maximum hepatic MRI signal enhancement by gadoxetate [3]: reduction

SMILES: CC(C)NCC(O)COc1cccc2ccccc12 (stereo not shown) [propranolol hydrochloride]
- maximum hepatic MRI signal enhancement by gadoxetate [3]: reduction

SMILES: CO[C@H]1/C=C/O[C@@]2(C)Oc3c(C)c(O)c4c(O)c(c(/C=N/N5CCN(C)CC5)c(O)c4c3C2=O)NC(=O)/C(C)=C\C=C\[C@H](C)[C@H](O)[C@@H](C)[C@@H](O)[C@@H](C)[C@H](OC(C)=O)[C@@H]1C [rifampicin]
- maximum hepatic MRI signal enhancement by gadoxetate [3]: reduction

SMILES: CO[C@H]1/C=C/O[C@@]2(C)Oc3c(C)c(O)c4c(O)c(cc(O)c4c3C2=O)NC(=O)/C(C)=C\C=C\[C@H](C)[C@H](O)[C@@H](C)[C@@H](O)[C@@H](C)[C@H](OC(C)=O)[C@@H]1C [rifamycin]
- maximum hepatic MRI signal enhancement by gadoxetate [3]: reduction
